Screening results (PubChem BioAssay)
This is a sample that favours compounds with a hit; in the whole collection about 2.6% have one here.
HSV augment = HSV replication enhancement. HSV replication augmentation in cells, fold increase. 0.005% of 220,000 active. maximum fold increase. AID 1956; in the data active = maximum fold increase above about 1.5; inconclusive = no clear call, values can overlap the other calls; tested in PC3 cells
MDM2 E3 inh = Mdm2 E3 ligase (human) inhibition. AID 1230. 0.11% of 210,000 active. Q00987. cell-based MDM2 ubiquitination luciferase reporter, 2 h; 0 = plate control, 100 = twice control, blank-subtracted. signal enhancement, % at 5 µM;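 active = signal enhancement of 30% or more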;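 note: luminescence tracks abundance of the self-degrading MDM2-luciferase fusion protein; higher signal means inhibition of MDM2 E3 ligase activity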
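Test system: mammalian cells stably expressing self-ubiquitinating, self-degrading MDM2 E3–luciferase fusion; Amount: 2000 cells in each well; Medium: DMEM; Schedule: 4 h settle plus 2 h compound, 37 °C; Technique: SteadyLite luciferase luminescence after 15 min room-temperature reagent incubation; Benchmarks: plate control and blank wells.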
Rad51 HR inh = Rad51 (human) homologous recombination inhibition; hRad51 DNA strand exchange, fluorescence dequenching; inhibition, % at 10 µM; 0.085% of 200,000 active; AID 1385;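 active = inhibition above 40% at the single screening dose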;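 note: 0% = DMSO control wells and 100% = blanks with heterologous ssDNA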
Target sequence (Q06609 whole entry, looked up): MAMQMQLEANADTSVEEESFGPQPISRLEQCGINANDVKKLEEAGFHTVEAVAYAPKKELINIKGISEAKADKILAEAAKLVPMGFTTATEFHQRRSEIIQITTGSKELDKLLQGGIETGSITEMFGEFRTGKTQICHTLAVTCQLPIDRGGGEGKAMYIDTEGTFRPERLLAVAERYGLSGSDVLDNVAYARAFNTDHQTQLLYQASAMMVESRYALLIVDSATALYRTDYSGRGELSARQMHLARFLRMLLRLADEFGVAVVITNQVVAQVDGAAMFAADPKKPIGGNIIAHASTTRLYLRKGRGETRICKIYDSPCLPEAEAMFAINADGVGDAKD
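System: hRad51 filaments on single-stranded DNA; reagent: Fluorescein- and BHQ1-tagged 47-mer duplex; compound dosing: one concentration, 10 µM final; timing: filaments 15 min 37 °C, then compound 30 min; measured by: fluorescein emission 520 nm, excitation 485 nm; benchmarks: per-plate controls and blanks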
HSF1 inhib = HSF1 inhibition; NIH3T3-HGL HSE-luciferase, MG132-induced, luminescence 8 h; active compounds read low; activity change, negative = inhibition, % at 7.5 µM (by protocol); 0.77% of 300,000 active;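 active = more than half of replicate wells show activity change below -50%, luminescence cut by over half; inconclusive = some wells, but at most half, below -50%; inactive = no replicate well below -50%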;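 note: luciferase reports HSF-1 transcriptional activity via heat shock element; 0% = median of DMSO wells and -100% = zero luminescence signal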
Hsp70 act = transcriptional activators of Hsp70; HeLa Hsp70 promoter luciferase reporter, luminescence; scaled: vehicle 0, proteasome-inhibitor control 100%; activation, % at 10 µM; 0.04% of 200,000 active; AID 1203;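 active = activation above the mean across all tested compounds plus 3 SD, cutoff set per campaign, cut at about 5.5% in these data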;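 note: 100% = MG132 at 30 µM as the positive control and 0% = DMSO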
HSF1 activator = increases HSF-1 driven luciferase reporter signal. NIH3T3-HGL HSF-1 luciferase reporter, MG132, 8 h; 100% = twice DMSO control signal. activation, % at 9 µM. 1.7% of 300,000 active;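 active = mean replicate activation of at least 50% with a set share of replicates each reaching 50%; inconclusive = only one of those two conditions met; inactive = mean below 50% and too few replicates reaching it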;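 note: 0% = median of the neutral control wells and 100% = twice that signal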
Numbers without * were called inactive; i = inactive; ? = inconclusive; . = not tested or not shown.

SMILES	HSV augment	MDM2 E3 inh	Rad51 HR inh	HSF1 inhib	Hsp70 act	HSF1 activator
COCCNC(=O)c1cc2cc(Cl)cc(Cl)c2oc1=O	i	-2	0	-6	0	-2
COc1ccc(C2=NN(C(=O)c3ccccc3)C(c3cccc([N+](=O)[O-])c3)C2)cc1 (configuration not stated)	i	-4	.	5	.	17
O=c1oc(Cc2ccccc2)nc2ccccc12	.	.	.	5	.	15
CCc1ccccc1NC1=NCC(=O)N1C1CCCCC1	.	-12	.	33	0	59*
CCCCS/C(N)=N/N=C/c1ccccc1O	i	-18	-2	26	0	87*
O=C(NN/C(=N/S(=O)(=O)c1ccc(Cl)cc1)c1ccccc1)c1ccc(O)cc1	i	4	17	33	0	60*
CCOC(=O)c1ccc(NC(=O)CC2COc3ccccc3O2)cc1 (configuration not stated)	i	-19	2	-81*	0	-85
O=C(CCC(=O)c1cccs1)c1cccs1	i	-29	-4	30	0	55*
O=C(NCc1nc2ccccc2[nH]1)C1=C[C@H](c2ccc3c(c2)OCO3)C[C@H](OCc2ccc(CO)cc2)O1	i	.	-5	-6	0	-9
O=C(O)COc1ccccc1/C=C1\C(=O)Nc2ccc(Br)cc21	.	.	.	-8	.	14
O=C(COc1ccc([N+](=O)[O-])cc1)Nc1cc(C(=O)O)cc(C(=O)O)c1	i	4	4	-5	0	-16
Cc1ccc(NC(=O)CCCCCN2C(=O)c3ccccc3C2=O)nc1	i	-7	5	10	0	54*
O=C(Nc1ccccc1F)C1COc2ccccc2O1 (configuration not stated)	.	.	.	3	.	-3
O=C(Cn1c(=O)sc2ccccc21)Nc1ccc(O)cc1	i	-8	-24	.	0	.
CCOc1cc(/C=N/NC(=O)CCCC(=O)NC2CCCCC2)ccc1O	i	-6	2	-6	0	-2
O=C(COC(=O)c1cccnc1Cl)Nc1nc(-c2ccccc2)cs1	i	-13	-4	18	0	39
Cc1cc(C)n(-c2nc3ccccc3nc2N2CCN(C(=O)c3ccccc3)CC2)n1	i	-17	7	21	0	52*
Cc1ccc(CNC(=O)CNC(=O)c2ccc(Br)o2)cc1	.	.	.	-3	.	2
COc1ccc(CNc2nc3ccccc3n2CCN2CCOCC2)cc1	i	-5	-3	6	-1	-21
CN1CCN(C(=O)c2ccc3c(Cl)c4c(nc3c2)CCCC4)CC1	.	.	.	108	.	136*
O=C(NCCCn1cccn1)C1CCC(=O)N(CCc2ccccc2)C1 (configuration not stated)	.	.	.	-9	.	-7
O=c1c2sccc2nc(SCc2ccc([N+](=O)[O-])cc2)n1Cc1ccccn1	i	-7	9	19	0	59*
CCC(=O)N1CCN(c2ccc(NC(=O)c3ccc4ccccc4c3)cc2)CC1	.	.	.	28	.	66*
O=S(=O)(Nc1cccc2ccccc12)c1ccccc1	i	-14	-2	52	.	61*
Cc1ccc2[nH]c(=O)c(CN(CCc3ccccc3)C(c3nnnn3Cc3ccco3)C(C)C)cc2c1 (configuration not stated)	i	-2	-114	67	.	82*
SMILES	HSV augment	MDM2 E3 inh	Rad51 HR inh	HSF1 inhib	Hsp70 act	HSF1 activator
CC(=O)C1=C(O)C(=O)N(c2ccc(S(=O)(=O)Nc3nccs3)cc2)C1c1ccc(F)cc1 (configuration not stated)	i	-3	9	-7	.	7
CC(C)(C)c1ccc(-c2cc(-c3ccccc3O)[nH]n2)cc1	.	.	.	-72*	.	-75
COc1cccc(CNc2ccc(Br)cn2)c1O	i	-51	-9	181	0	272*
COc1cc(COC(=O)Oc2ccc(CNC(C)=O)cc2OC)c([N+](=O)[O-])cc1OC	.	.	.	-4	.	3
CCc1cc2c(Sc3nc4ccccc4s3)ncnc2s1	i	-19	2	62	1	99*
COC(=O)c1ccccc1NC(=S)N(Cc1ccc2c(c1)OCO2)Cc1cc2ccc(C)cc2[nH]c1=O	i	-10	7	11	0	-1
CNc1c([N+](=O)[O-])cnn1-c1cccc(Cl)n1	i	-28	15	-3	0	-5
O=C(COC(=O)c1ccc(O)cc1O)c1ccc(Cl)cc1	.	.	.	53	.	61*
COc1ccc(NC(=O)COc2ccc3c(C)cc(=O)oc3c2)cc1S(=O)(=O)N1CCCCC1	.	.	.	-6	.	-11
COc1cc(/C=C(/C(=O)c2cccs2)c2nc3ccccc3[nH]2)cc(OC)c1O	i	-13	-3	268	1	351*
O=C(c1ccc(Cl)cc1)C(CN1CCCCC1)c1ccccc1 (configuration not stated)	.	.	.	86	.	107*
CCc1cccc(NC(=O)CCS(=O)(=O)c2ccc(Br)cc2)c1	.	.	.	-8	.	13
O=[N+]([O-])c1cccc(NNS(=O)(=O)c2ccccc2F)c1	.	.	.	-8	.	-10
Nc1cc(N)nc(SCCOc2ccccc2F)n1	i	-14	0	43	0	66*
CCn1cc(C(=O)NN)c(=O)c2cc(F)c(NC3CCCCC3)cc21	.	.	.	19	.	66*
COc1cc(C(=O)c2c(C)c(CCC#N)n3ccccc23)cc(OC)c1OC	i	2	7	2	0	11
COc1ccc(N2CCN(C(=S)Nc3cccc(OC)c3)CC2)cc1	.	.	.	2	.	5
CN1CCc2c(sc3c2c(=O)n(-c2ccc(Cl)cc2)c2nncn32)C1	i	7	2	-55*	0	-63
c1ccc2c(CSc3nnc(-c4ccncc4)o3)cccc2c1	i	-23	0	35	0	59*
Cc1ccc(/C=N/Nc2ccc(C(=O)O)cc2)s1	i	2	-20	-76*	0	-79
COCOc1cc(O)c(C(=O)/C=C/c2ccccc2)c(OCOC)c1	i	.	6	151	.	155*
O/N=C/c1cc(Br)ccc1OCc1ccc(F)cc1	i	.	-3	32	0	42
COc1ccc(CCNC(=O)CSc2nc3ccccc3o2)cc1OC	?	-2	5	-6	0	2
C#Cc1ccc([C@@H]2C=C(C(=O)O)O[C@H](OCC)[C@H]2CCCO)cc1	i	.	-11	7	.	-6
Clc1ccc(CN=C2Nc3ccccc3CS2)cc1	i	-1	-1	57	0	66*
